Data set [1] in a line: % dose converted to 2-amino-5-chlorophenyl sulfate. The class given is ADME. The gist of the method: (§1)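 Groups of two to four mice received single 100 mg/kg oral doses of each compound. Urine was pooled over 0-24 h, and the 2-amino-5-chlorophenyl sulfate excreted in 24 h per mouse was quantified as the marker of p-chloroaniline release.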
A short description of data set [2]: % dose converted to 4-(S-amino-N-{[(4-chlorophenyl)amino]carbonyl}sulfonimidoyl)benzoic acid (compound 41). It is filed as ADME.
A short description of data set [3]: Metabolic breakdown to the o-sulfate of p-chloroaniline (2-amino-5-chlorophenyl sulfate) by giving 100 mg/kg oral doses of the compound. Also on record: dose 100 mg/kg, route oral. It is filed as ADME, organism-based. As to conditions: in vivo. The essentials:
as §1

In data set [4] the test system is Mus musculus. The experiment in a line: (§2) In vivo antitumor activity of compound against subaxillary implanted 6C3HED lymphosarcoma implanted in C3H mice at a dose of 75 mg/kg administered perorally twice daily for a period of 8 days. The class given is functional. To be noted: 192 h, route oral. The gist of the method: (§3)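 6C3HED lymphosarcoma was carried in C3H mice. Compound was dosed at the stated route and schedule for 8 days (daily, twice daily, or days 1, 3, 5, 7) and tumor growth inhibition was scored against controls. The table value is the lowest dose giving >80% inhibition, or the highest dose tested. Deaths per group were recorded.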

For data set [5], the system named is Mus musculus. The data set is described as §2. It is filed as functional. As to conditions: route oral. The essentials:
(§4)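 Oral dosing twice daily for 8 days in C3H mice bearing 6C3HED lymphosarcoma. Read-out is percent tumor growth inhibition relative to controls, with deaths per group also recorded. The full in vivo protocol is given in an earlier report.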

Data set [6] has as its system Mus musculus. The experiment in a line: In vivo antitumor activity against subaxillary implanted 6C3HED lymphosarcoma implanted in C3H mice at a dose of 150 mg/kg administered perorally twice daily for a period of 8 days. As to conditions: route oral, 150 mg/kg. It is filed as functional. The essentials:
as §3

The subject of a further data set is CCRF-CEM. Description: In vitro cytotoxicity against CCRF-CEM cells. It is filed as functional, cell-based. To be noted: Homo sapiens. The gist of the method:
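CCRF-CEM cells were grown in culture for 72 h with compound. The value is the concentration that inhibited growth to 50% of control growth.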

Data set [7] relates to Mus musculus. Description: In vivo antitumor activity of compound against subaxillary implanted 6C3HED lymphosarcoma implanted in C3H mice at a dose of 4.0 mg/kg administered intraperitoneally twice daily for a period of 8 days. It is filed as functional. As to conditions: ip, 192 h, route intraperitoneal. The gist of the method: as §3
Data set [8] relates to Mus musculus. The experiment in a line: In vivo antitumor activity of compound against subaxillary implanted 6C3HED lymphosarcoma implanted in C3H mice at a dose of 150 mg/kg administered perorally daily for a period of 8 days. The class given is functional. As to conditions: 192 h, route oral. The gist of the method: as §3
For data set [9], the system named is Mus musculus. The experiment in a line: In vivo antitumor activity of compound against subaxillary implanted 6C3HED lymphosarcoma implanted in C3H mice at a dose of 25 mg/kg administered perorally twice daily for a period of 8 days. It is filed as functional. To be noted: route oral. The gist of the method:
as §4

Data set [10] has as its system Mus musculus. Description: In vivo antitumor activity of compound against subaxillary implanted 6C3HED lymphosarcoma implanted in C3H mice at a dose of 150 mg/kg administered perorally twice daily for a period of 8 days; Toxic. Also on record: dose 150 mg/kg. It is filed as functional, organism-based. The gist of the method: as §3
Data set [11] concerns Mus musculus. The experiment in a line: In vivo antitumor activity of compound against subaxillary implanted 6C3HED lymphosarcoma implanted in C3H mice at a dose of 25 mg/kg administered perorally daily for a period of 8 days. The class given is functional. To be noted: 192 h, route oral. The essentials:
as §3

We go through five molecules from ChEMBL document CHEMBL1129963, “Sulfonimidamide analogs of oncolytic sulfonylureas” (J Med Chem, 1997).

Structures are written as SMILES. ≈ marks a conversion by molar mass, not a printed value.

As usually defined, the inhibition in vivo is the change of the read-out against control, counted positive when it falls. Low values mean a weak effect, high ones a strong effect. One may read the Inhibition as how much of the control response was suppressed. As usually defined, the IC50 is the concentration at which inhibition is half-maximal.

For the molecule `Cc1ccc([S+](N)([O-])=NC(=O)Nc2ccc(Cl)cc2)cc1` (single isomer, unassigned; (-)), the Dose converted in data set [1] is 4.7%; in data set [2], 18%. The molecule further showed an Activity in data set [3] of 0.58 µM. In the data set with Mus musculus [4], the inhibition in vivo at 75 mg/kg worked out at 100%. The Lethality in the data set on Mus musculus [5] came to 60%. The Inhibition with Mus musculus [6] stood at 100%.

In turn, `Cc1ccc([S+](N)([O-])=NC(=O)Nc2ccc(Cl)cc2)cc1C` (stereo unspecified) gave an IC50 with CCRF-CEM above 20 µg/mL. In the data set on Mus musculus [7], this molecule registered an inhibition in vivo at 4 mg/kg of 97%.

In the case of `CN[S+]([O-])(=NC(=O)Nc1ccc(Cl)cc1)c1ccc(C)cc1` (stereo unspecified), in data set [3], the Activity came to 1.2 µM. The same molecule gave an IC50 with CCRF-CEM above 20 µg/mL. This molecule also came in with an inhibition in vivo at 150 mg/kg with Mus musculus [8] of 93%.

In turn, `N[S+]([O-])(=NC(=O)Nc1ccc(Cl)cc1)c1ccc(C(F)(F)F)cc1` (stereo unspecified) displayed an IC50 in the data set with CCRF-CEM of 15.2 µg/mL (≈ 40.2 µM). The Lethality in the data set with Mus musculus [9] amounted to 100%. Also, in the data set with Mus musculus [10], the inhibition result is “Toxic”.

`CN[S+]([O-])(=NC(=O)Nc1ccc(Cl)cc1)c1ccc(C)c(C)c1` (stereo unspecified) registered an IC50 in the data set on CCRF-CEM of 16.2 µg/mL (≈ 46 µM). This molecule had an inhibition in vivo at 25 mg/kg in the data set on Mus musculus [11] of 98%.
